The test system of assay [1] is Rattus norvegicus. Kind of assay: Antihypertensive activity expressed as change in mean arterial blood pressure (MABP) in spontaneously hypertensive rats (SHR), at 3-6h after 30 mg/kg oral administration. It counts as functional, Artery. In a few lines: (§1)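 Adult male SHR, catheter implanted in carotid artery or abdominal aorta under anesthesia at least 24 h before dosing. Baseline pressure recorded 1-1.5 h. Compound given orally at 30 mg/kg as solution or suspension in 0.5% Tween 80/distilled H2O (v/v) or other vehicle. MABP read at 0.5, 1, 1.5, 2, 3, 4, 5 and 6 h. Average percent change from predose calculated per period. Paired one-tailed t test, p < 0.05. n = 3-6 rats unless noted.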

For assay [2], the system named is Rattus norvegicus. Kind of assay: Antihypertensive activity expressed as change in mean arterial blood pressure (MABP) in spontaneously hypertensive rats (SHR),at 0.5-2h after 30 mg/kg oral administration. It counts as functional, Artery. In a few lines: as §1
The species named for a further assay is Oryctolagus cuniculus. Kind of assay: Calcium channel-blocking activity by determined by ability to antagonize calcium-induced contractions of isolated rabbit aortic strips. It counts as functional. The following applies: Aorta, read-out: pA2 (converted). In a few lines: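 Rabbit aortic strips were bathed in turn in CaCl2-containing buffer, CaCl2-free buffer, then depolarizing (KCl) CaCl2-free buffer. Cumulative CaCl2 addition induced contractions, recorded with force-displacement transducers. Responses were compared without and with 1–100 nM test compound. pA2 was calculated by the Van Rossum method from at least three tissues.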

The record followed here is ChEMBL document CHEMBL1125890, “Synthesis, calcium-channel-blocking activity, and antihypertensive activity of 4-(diarylmethyl)-1-[3-(aryloxy)propyl]piperidines and structurally related compounds” (J Med Chem, 1991).

Consider `COc1cc(C(C)=O)ccc1OCCCN1CCC(C(C#N)(c2ccc(F)cc2)c2ccc(F)cc2)C1` (configuration not stated), for which the Change with Rattus norvegicus [1] was 1%; in the assay on Rattus norvegicus [2], -2%. Moreover, in the assay filed under Oryctolagus cuniculus, the Kb is 6.31 nM.
In the case of `NC(=O)c1ccc(OCCCN2CCC(C(c3ccc(F)cc3)c3ccc(F)cc3)CC2)cc1`, the figures for the Change in the assay with Rattus norvegicus [1] and in the assay with Rattus norvegicus [2] were -8% and -3%, respectively. The Kb in the assay filed under Oryctolagus cuniculus is 31.6 nM.
For `COc1cc(C(C)=O)ccc1OCCCN1CCC(C(c2ccc(F)cc2)c2ccc(F)c(F)c2)CC1` (configuration not stated) the same measures were -30%, -27% and 1.26 nM.
For `COc1cc(C(C)=O)ccc1OCCCN1CCC(C(c2ccc(F)cc2F)c2ccc(F)cc2F)CC1`, the Change in the assay with Rattus norvegicus [1] is -16%; with Rattus norvegicus [2], -12%. Further, in the assay filed under Oryctolagus cuniculus, the Kb was 15.8 nM.
Turning to `COc1cc(C(C)=O)ccc1OCCCN1CCC(CC(c2ccc(F)cc2)c2ccc(F)cc2)CC1`, the Change in the assay on Rattus norvegicus [1] is listed as -10%; with Rattus norvegicus [2], -13%. Further, the Kb in the assay listed under Oryctolagus cuniculus is 3.16 nM.
With `COc1ccccc1OCCCN1CCC(C(c2ccc(F)cc2)c2ccc(F)cc2)CC1`, the Change with Rattus norvegicus [1] was -1%; with Rattus norvegicus [2], -4%. For the same compound, the Kb in the assay listed under Oryctolagus cuniculus is 2.51 nM.
`COc1cc(C(=O)O)ccc1OCCCN1CCC(C(c2ccc(F)cc2)c2ccc(F)cc2)CC1`: the Change with Rattus norvegicus [1] was 0%; with Rattus norvegicus [2] it was 9%. In the assay listed under Oryctolagus cuniculus, the Kb was 79.4 nM.
Turning to `COc1cc(C(C)=O)ccc1OCCCN1CCC(C(c2ccc(F)cc2)C2CCCCC2)CC1` (configuration not stated), the results for the Change in the assay with Rattus norvegicus [1] and in the assay on Rattus norvegicus [2] were -6% and 3%, respectively. Besides, the Kb in the assay filed under Oryctolagus cuniculus was 5.01 nM.
For `COc1cc(OCCCN2CCC(C(c3ccc(F)cc3)c3ccc(F)cc3)CC2)ccc1C(C)=O` the same measures were -11%, -5% and 3.16 nM.
For `COc1cc(C(C)=O)ccc1OCCCN1CCC(C(NC(C)=O)(c2ccc(F)cc2)c2ccc(F)cc2)CC1` the same measures were -7%, -3% and 63.1 nM.
For the compound `COc1cc(C(C)=O)ccc1OCCCCCN1CCC(C(c2ccc(F)cc2)c2ccc(F)cc2)CC1`, the Change in the assay with Rattus norvegicus [1] is reported as -13%; in the assay on Rattus norvegicus [2] it was -5%. In addition, in the assay filed under Oryctolagus cuniculus, the Kb is 3.16 nM.
In the case of `Fc1ccc(C(c2ccc(F)cc2)C2CCN(CCCSc3ccccc3)CC2)cc1`, the Change in the assay with Rattus norvegicus [1] is -3%; with Rattus norvegicus [2] it was -5%. For the same compound, the Kb in the assay filed under Oryctolagus cuniculus is 3.16 nM.
On to `CC(=O)Nc1ccc(OCCCN2CCC(C(c3ccc(F)cc3)c3ccc(F)cc3)CC2)cc1`, for which the Change in the assay with Rattus norvegicus [1] and in the assay on Rattus norvegicus [2] was -12% throughout. For the same compound, in the assay filed under Oryctolagus cuniculus, the Kb was 12.6 nM.
As for `COc1cc(C(C)=O)ccc1OCCCCN1CCC(C(c2ccc(F)cc2)c2ccc(F)cc2)CC1`, the Change is recorded as -21% in the assay with Rattus norvegicus [1] and -16% with Rattus norvegicus [2]. In addition, in the assay listed under Oryctolagus cuniculus, the Kb is 2.51 nM.
For `COc1cc(C(C)=O)ccc1OCCCN1CCCC(C(C#N)(c2ccc(F)cc2)c2ccc(F)cc2)C1` (configuration not stated), the values for the Change in the assay on Rattus norvegicus [1] and with Rattus norvegicus [2] were 9% and 5%, respectively. The Kb in the assay filed under Oryctolagus cuniculus is 7.94 nM.
On to `Fc1ccc(C(c2ccc(F)cc2)C2CCN(CCCOc3ccc(Br)cc3)CC2)cc1`, for which the results for the Change in the assay on Rattus norvegicus [1] and with Rattus norvegicus [2] were -17% and -3%, respectively. For the same compound, in the assay filed under Oryctolagus cuniculus, the Kb was 1.58 nM.
Regarding `Fc1ccc(OCCCN2CCC(C(c3ccc(F)cc3)c3ccc(F)cc3)CC2)cc1`, the Change in the assay on Rattus norvegicus [1] is recorded as -6%; in the assay on Rattus norvegicus [2], -2%. For the same compound, the Kb in the assay filed under Oryctolagus cuniculus was 1.26 nM.
`COc1cc(C(C)=O)ccc1OCCCN1CCC(=C(c2ccc(F)cc2)c2ccc(F)cc2)CC1`: the values for the Change with Rattus norvegicus [1] and with Rattus norvegicus [2] were -12% and -9%, respectively. The Kb in the assay filed under Oryctolagus cuniculus is 3.98 nM.
In the case of `COc1cc(C(C)=O)ccc1OCCCN1CCCC(CC(C#N)(c2ccc(F)cc2)c2ccc(F)cc2)C1` (configuration not stated), the Change in the assay with Rattus norvegicus [1] is -5%; in the assay on Rattus norvegicus [2] it was 2%. Moreover, the Kb in the assay filed under Oryctolagus cuniculus was 12.6 nM.
The like results for `COc1ccc([C@@H]2Sc3ccccc3N(CCN(C)C)C(=O)[C@@H]2OC(C)=O)cc1` [DILTIAZEM] were, in that order, -13%, -14% and 20 nM.
For `Fc1ccc(C(c2ccc(F)cc2)N2CCN(C/C=C/c3ccccc3)CC2)cc1` [FLUNARIZINE], the Change in the assay on Rattus norvegicus [1] and in the assay with Rattus norvegicus [2] was -1% in each case. The Kb in the assay filed under Oryctolagus cuniculus was 5.01 nM.
For `Cc1cccc(C)c1NC(=O)CN1CCN(CCCC(c2ccc(F)cc2)c2ccc(F)cc2)CC1` [LIDOFLAZINE], the Change in the assay on Rattus norvegicus [1] and in the assay with Rattus norvegicus [2] was -9% each time. Besides, the Kb in the assay filed under Oryctolagus cuniculus was 31.6 nM.
For the compound `COC(=O)C1=C(C)NC(C)=C(C(=O)OC)C1c1ccccc1[N+](=O)[O-]` [NIFEDIPINE], the values for the Change with Rattus norvegicus [1] and with Rattus norvegicus [2] were -35% and -30%, respectively. Further, in the assay filed under Oryctolagus cuniculus, the Kb is 0.158 nM.
On to `COc1ccc(CCN(C)CCCC(C#N)(c2ccc(OC)c(OC)c2)C(C)C)cc1OC` (configuration not stated) [VERAPAMIL], for which the Change with Rattus norvegicus [1] is on record as -22%; in the assay with Rattus norvegicus [2], -19%. The Kb in the assay listed under Oryctolagus cuniculus is 10 nM.
